Laboratory results published in ChEMBL document CHEMBL3865825, “Discovery of novel Tetrahydrobenzo[b]thiophene and pyrrole based scaffolds as potent and selective CB2 receptor ligands: The structural elements controlling binding affinity, selectivity and functionality” (Eur J Med Chem, 2016).
The source made the active and inactive calls. No cut-off for these calls is given here.

Key:
[1] = target: Cannabinoid receptor 1 (CB1) (Homo sapiens, UniProt P21554); assay: Displacement of [3H]-CP-55940 from human CB1 receptor expressed in HEK293 cell membranes at 1 to 10 uM after 90 mins relative to control; conditions: membranes of HEK293 cells expressing human CB1 receptor, probe [3H]-CP-55940
Sequence of Cannabinoid receptor 1 (CB1) (P21554 whole entry): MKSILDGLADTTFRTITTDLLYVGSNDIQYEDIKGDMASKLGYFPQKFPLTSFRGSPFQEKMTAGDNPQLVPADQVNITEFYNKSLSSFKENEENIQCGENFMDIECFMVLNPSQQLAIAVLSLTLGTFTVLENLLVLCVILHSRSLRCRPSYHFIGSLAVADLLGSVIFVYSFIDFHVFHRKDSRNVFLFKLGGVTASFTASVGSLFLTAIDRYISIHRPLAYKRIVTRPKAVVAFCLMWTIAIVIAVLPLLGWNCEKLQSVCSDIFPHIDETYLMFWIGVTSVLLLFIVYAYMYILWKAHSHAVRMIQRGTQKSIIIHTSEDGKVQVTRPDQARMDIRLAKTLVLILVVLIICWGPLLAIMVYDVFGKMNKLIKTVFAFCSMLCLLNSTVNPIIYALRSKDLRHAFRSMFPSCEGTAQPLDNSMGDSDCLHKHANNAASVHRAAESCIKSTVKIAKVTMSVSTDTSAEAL

Cannabinoid receptor 1 = Cannabinoid receptor 1 (Homo sapiens, UniProt P21554); assay: Displacement of [3H]-CP-55940 from human CB1 receptor expressed in HEK293 cell membranes after 90 mins by radioligand binding assay
Sequence of Cannabinoid receptor 1 (P21554 whole entry): as above

Cannabinoid receptor 2 [2] = target: T1, Cannabinoid receptor 2 (Homo sapiens, UniProt P34972); assay: Displacement of [3H]-CP-55940 from human CB2 receptor expressed in HEK293 cell membranes at 1 to 10 uM after 90 mins relative to control
T1 sequence (P34972 whole entry): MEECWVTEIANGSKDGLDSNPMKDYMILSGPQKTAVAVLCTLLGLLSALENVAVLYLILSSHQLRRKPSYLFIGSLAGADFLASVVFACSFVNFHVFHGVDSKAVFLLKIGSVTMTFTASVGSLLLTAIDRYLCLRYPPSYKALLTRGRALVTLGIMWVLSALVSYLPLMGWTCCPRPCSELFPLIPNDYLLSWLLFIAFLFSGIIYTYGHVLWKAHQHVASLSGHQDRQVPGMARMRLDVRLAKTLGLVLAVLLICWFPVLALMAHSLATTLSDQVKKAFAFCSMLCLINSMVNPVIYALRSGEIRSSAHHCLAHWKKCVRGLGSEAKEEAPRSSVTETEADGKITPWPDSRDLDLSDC

Cannabinoid receptor 2 [3] = target: T1, Cannabinoid receptor 2; assay: Displacement of [3H]-CP-55940 from human CB2 receptor expressed in HEK293 cell membranes after 90 mins by radioligand binding assay
How it was run: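 Compounds were screened at 1 and 10 µM; those displacing over 50% were run at 0.1nM–10µM. Ki by Cheng-Prusoff from IC50. At least three experiments, duplicate.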

HEK293 = assay: Selectivity index, ratio of Ki for human CB1 receptor expressed in HEK293 cell membranes to Ki for human CB2 receptor expressed in HEK293 cell membranes; format: cell-based
Cannabinoid receptor 2 [4] = target: T1, Cannabinoid receptor 2
Cannabinoid receptor 2 [5] = target: T1, Cannabinoid receptor 2; assay: Inverse agonist activity at human CB2 receptor expressed in CHO-K1 cells assessed as increase in NKH-477-induced intracellular cAMP levels after 30 mins by luminescence assay; format: functional, cell-based
How it was run: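 CHO-K1 cells stably overexpressing human CB2, plated 30,000 cells/well and held overnight at 37 °C, 5% CO2. Compounds were added with NKH-477 (water-soluble forskolin analogue; 3x of 25µM solution) for 30 min at 37°C. cAMP was read by enzyme-fragment-complementation chemiluminescence. Values are normalized to NKH-477 alone as 100% response. Three independent experiments, triplicate.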

Cannabinoid receptor 2 [6] = target: T1, Cannabinoid receptor 2; assay: Antagonist activity at human CB2 receptor expressed in CHO-K1 cells assessed as increase in NKH-477-induced intracellular cAMP levels preincubated for 15 mins followed by JWH-133 addition after 30 mins by luminescence assay; format: functional, cell-based

| SMILES | inhibition at 1.5 h, up to 10 µM [1] [%] | Ki (Cannabinoid receptor 1) [µM] | inhibition (Cannabinoid receptor 2 [2]) [%] | Ki (Cannabinoid receptor 2 [3]) [nM] | Ratio Ki (HEK293) | IC50 (Cannabinoid receptor 2 [4]) [nM] | Activity (Cannabinoid receptor 2 [5]) | Activity (Cannabinoid receptor 2 [6]) |
| --- | --- | --- | --- | --- | --- | --- | --- | --- |
| CCc1c(C(=O)O)cc(C)n1-c1ccccc1 | > 50 | > 10 | > 50 | > 10000 |  |  |  |  |
| CCc1c(C(=O)NC2CCCCC2)cc(C)n1-c1ccccc1 | > 50 | 4.57 | > 50 | 171 | > 26.8 |  |  |  |
| CCc1c(C(=O)NCCc2ccccc2)cc(C)n1-c1ccccc1 | > 50 | > 10 | > 50 | 718 | > 13.9 |  |  |  |
| CCOC(=O)c1c(N)sc2c1CCCC2 | > 50 | > 10 | > 50 | > 10000 |  |  |  |  |
| CCOC(=O)c1c(NS(=O)(=O)c2ccc(Cl)cc2)sc2c1CCCC2 | > 50 | > 10 | > 50 | > 10000 |  |  |  |  |
| CCOC(=O)c1cc(-c2ccccc2)sc1NS(=O)(=O)c1ccc(Cl)cc1 | > 50 | > 10 | > 50 | > 10000 |  |  |  |  |
| Cc1cc(C(=O)NC(C)c2ccccc2)c(C)n1-c1ccccc1 (stereo not drawn) | > 50 | 2.62 | > 50 | 546 | 4.8 |  |  |  |
| CCOC(=O)c1cc(-c2ccccc2)sc1NC(=O)c1cccc2ccccc12 | > 50 | > 10 | > 50 | 59.8 | > 167 |  |  |  |
| CCOC(=O)c1cc(-c2ccccc2)sc1NC(=O)c1ccc2ccccc2c1 | > 50 | > 10 | > 50 | > 10000 |  |  |  |  |
| Cc1cc(C(=O)NC23CC4CC(CC(C4)C2)C3)c(C)n1-c1ccccc1 | > 50 | 0.518 | > 50 | 7.59 | 68.3 | 109 | Active | Active |
| Cc1ccc(Cn2nc(C(=O)N[C@@H]3C(C)(C)[C@@H]4CC[C@@]3(C)C4)cc2-c2ccc(Cl)c(C)c2)cc1 | > 50 |  | > 50 |  |  |  |  |  |
| CCOC(=O)c1c(NS(C)(=O)=O)sc2c1CCCC2 | > 50 | > 10 | > 50 | > 10000 |  |  |  |  |
| CCOC(=O)c1c(NC(=O)CCc2ccccc2)sc2c1CCCC2 | > 50 | > 10 | > 50 | 112 | > 89.4 |  |  |  |
| CCc1c(C(=O)Nc2ccc3ccccc3c2)cc(C)n1-c1ccccc1 | > 50 | 0.633 | > 50 | 57 | 11.1 |  |  |  |
| CCOC(=O)c1cc(-c2ccccc2)sc1NS(=O)(=O)c1ccccc1 | > 50 | > 10 | > 50 | > 10000 |  |  |  |  |
| Cc1cc(C(=O)Nc2cccc3ccccc23)c(C)n1-c1ccccc1 | > 50 | 0.317 | > 50 | 84.2 | 3.76 |  |  |  |
